Reference: ChEMBL document CHEMBL1156856, “Design, synthesis, and biological evaluation of novel estradiol-bisphosphonate conjugates as bone-specific estrogens” (Bioorg Med Chem, 2010)
Values belong to the molecule of their own block, whether it stands above or below them. The source made the active and inactive calls. The rule behind the calls is not given here.

Columns and labels:
Rattus norvegicus [1] = assay: Estrogenic activity in uterus of ovariectomized Sprague-Dawley rat assessed as increase in uterus weight at 0.1 mg/kg, iv administered three times per week for 4 weeks on the first, second, and fifth days; format: functional, organism-based; design: dose 0.1 mg/kg
Procedure, shortened: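 Female SD rats, 7 weeks old on arrival, were housed 4 weeks, weight-matched into groups, and bilaterally ovariectomized, with sham-operated controls. Conjugate was given iv at 0.1 mg/kg the day after surgery in 1% carboxymethyl cellulose plus 1% citrate buffer. Uterine weight was the read-out.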

Rattus norvegicus [2] = assay: Estrogenic activity in bone of ovariectomized Sprague-Dawley rat assessed as increase in bone mass at 0.1 mg/kg, iv administered three times per week for 4 weeks on the first, second, and fifth days; format: functional, organism-based; design: dose 0.1 mg/kg
Procedure, shortened: (§1)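 Female SD rats, 7 weeks old on arrival, were housed 4 weeks and assigned to groups matched for mean body weight. All except sham controls were bilaterally ovariectomized. The next day they received conjugate at 0.1 mg/kg iv in 1% carboxymethyl cellulose plus 1% citrate buffer. Bone effect was read as secondary-spongiosa bone volume of the left tibia and ash weight of the right femur.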

[3] = target: T1, Estrogen receptor (Rattus norvegicus) (UniProt P06211); assay: Ratio of binding affinity of compound to estradiol at rat uterus estrogen receptor by competitive binding assay
T1 sequence (whole entry): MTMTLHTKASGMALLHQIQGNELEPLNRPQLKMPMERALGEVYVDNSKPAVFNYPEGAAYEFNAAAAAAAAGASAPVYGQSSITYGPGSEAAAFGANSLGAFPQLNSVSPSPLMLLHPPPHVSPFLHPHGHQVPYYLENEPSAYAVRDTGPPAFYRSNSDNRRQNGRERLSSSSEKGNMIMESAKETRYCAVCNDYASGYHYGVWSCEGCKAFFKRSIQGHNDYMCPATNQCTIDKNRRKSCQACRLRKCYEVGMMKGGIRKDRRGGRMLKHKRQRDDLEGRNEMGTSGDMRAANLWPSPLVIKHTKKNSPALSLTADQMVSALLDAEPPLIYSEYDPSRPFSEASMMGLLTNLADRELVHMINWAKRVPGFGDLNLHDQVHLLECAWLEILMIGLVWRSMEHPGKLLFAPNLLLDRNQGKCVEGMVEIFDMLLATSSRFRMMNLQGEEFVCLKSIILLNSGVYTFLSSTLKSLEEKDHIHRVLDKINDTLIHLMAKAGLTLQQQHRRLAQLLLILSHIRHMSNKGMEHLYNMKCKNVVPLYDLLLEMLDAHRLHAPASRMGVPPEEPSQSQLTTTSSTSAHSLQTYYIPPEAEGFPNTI

Rattus norvegicus [4] = assay: Estrogenic activity in bone of ovariectomized Sprague-Dawley rat assessed as increase in bone mass at 0.1 mg/kg, iv administered three times per week for 4 weeks on the first, second, and fifth days co-administered with antiestrogen fulvaestrant; format: functional, organism-based; design: dose 0.1 mg/kg; procedure, shortened: as §1
Rattus norvegicus [5] = assay: Bisphosphonate activity in ovariectomized Sprague-Dawley rat assessed as suppression of Ca2+ ion release from bone at 0.1 mg/kg, iv administered three times per week for 4 weeks on the first, second, and fifth days; format: functional, organism-based; design: dose 0.1 mg/kg
Procedure, shortened: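 In rats, bisphosphonate activity was measured as suppression of PTHrp-induced Ca2+ ion release from bone.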

Structure (SMILES): C[C@]12CC[C@@H]3c4ccc(OC(=O)CC(=O)NC(P(=O)(O)O)P(=O)(O)O)cc4CC[C@H]3[C@@H]1CC[C@@H]2O
Activity (Rattus norvegicus [1]): inactive

Structure (SMILES): C[C@]12CC[C@@H]3c4ccc(O)cc4CC[C@H]3[C@@H]1CC[C@@H]2O
Activity (Rattus norvegicus [2]): Active | Activity (Rattus norvegicus [1]): Active

Structure (SMILES): C[C@]12CC[C@@H]3c4ccc(O)cc4CC[C@H]3[C@@H]1CC[C@@H]2OC(=O)CC(=O)NC(P(=O)(O)O)P(=O)(O)O
Activity (Rattus norvegicus [1]): inactive

Structure (SMILES): C[C@]12CC[C@@H]3c4ccc(O)cc4CC[C@H]3[C@@H]1CC[C@@H]2OC(=O)c1ccccc1C(=O)NC(P(=O)(O)O)P(=O)(O)O
Activity (Rattus norvegicus [1]): inactive

Structure (SMILES): C[C@]12CC[C@@H]3c4ccc(O)cc4CC[C@H]3[C@@H]1CC[C@@H]2OC(=O)CCNC(=O)NC(P(=O)(O)O)P(=O)(O)O
Activity (Rattus norvegicus [1]): inactive

Ratio [3]: 2000
Structure (SMILES): C[C@]12CC[C@@H]3c4ccc(OC(=O)NCCC(=O)NC(P(=O)(O)O)P(=O)(O)O)cc4CC[C@H]3[C@@H]1CC[C@@H]2O
Activity (Rattus norvegicus [4]): inactive | Activity (Rattus norvegicus [2]): Active | Activity (Rattus norvegicus [5]): inactive | Activity (Rattus norvegicus [1]): inactive

Structure (SMILES): CC(C)(C(=O)NC(P(=O)(O)O)P(=O)(O)O)C(=O)O[C@H]1CC[C@H]2[C@@H]3CCc4cc(O)ccc4[C@H]3CC[C@]12C
Activity (Rattus norvegicus [1]): inactive
